Experimental data published in ChEMBL document CHEMBL4354879, “Bioisosteric Discovery of NPA101.3, a Second-Generation RET/VEGFR2 Inhibitor Optimized for Single-Agent Polypharmacology” (J Med Chem, 2020).
The source made the active and inactive calls. The rule behind the calls is not given here.

Tests used:
[1] = Toxicity in BALB/c nu/nu mouse assessed as change in alanine transaminase level at 10 mg/kg, po administered daily for 7 days; format: organism-based; conditions: in vivo, 168 h
Procedure, shortened: (§1)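 Mice dosed orally with 10 mg/kg/day for 7 days; standard blood markers of organ damage measured.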

[2] = target: High affinity nerve growth factor receptor (Homo sapiens, UniProt P04629); test: Binding affinity to wild-type human partial length TRKA (G475 to G790 residues) expressed in mammalian expression system at 100 nM by Kinomescan method relative to control
[3] = target: Coiled-coil domain-containing protein 6/Tyrosine-protein kinase receptor RET (Homo sapiens) (UniProt P07949+Q16204); test: Inhibition of CCDC6/RET in human TPC1 cells assessed as reduction in SHC phosphorylation at 0.3 to 30 nM measured after 2 hrs by Western blot analysis; format: cell-based
[4] = test system: BaF3; test: Inhibition of NCOA4/RET […] (unknown origin) expressed in mouse BAF3 cells assessed as reduction in RET phosphorylation at Y905 residue at 0.3 to 30 nM measured after 2 hrs by Western blot analysis; format: cell-based; conditions: Homo sapiens
Procedure, shortened: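 Ba/F3 cells stably expressing long-isoform RET-51 mutants (electroporation), cultured in RPMI/10% FCS without IL-3; RET phosphorylation read by Western blot with anti-phospho-Y905 and anti-phospho-Y1062 antibodies, ECL detection.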

[5] = Toxicity in BALB/c nu/nu mouse assessed as change in albumin level at 10 mg/kg, po administered daily for 7 days; format: organism-based; conditions: in vivo, 168 h; procedure, shortened: as §1
[6] = organism: Homo sapiens; test: Inhibition of CCDC6/RET isoform 9 (unknown origin) expressed in mouse NIH/3T3 cells assessed as reduction in RET phosphorylation at Y905 residue at 1 to 100 nM measured after 2 hrs by Western blot analysis; format: cell-based
Procedure, shortened: (§2)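 Serum-starved RAT1 (RET point mutants) or NIH3T3 (RET rearrangements) cells expressing short RET-9 isoform, treated 2 h; 50 μg total lysate immunoblotted with anti-phospho-Y1062 and anti-phospho-Y905 RET antibodies, normalized to total RET; ECL detection. Compound from 50 mM DMSO stock diluted in growth medium.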

[7] = test system: Proto-oncogene tyrosine-protein kinase receptor Ret (Homo sapiens), P07949 [A883F]; test: Inhibition of RET isoform 9 A883F mutant (unknown origin) expressed in rat Rat1 assessed as reduction in RET phosphorylation at Y905 residue at 1 to 100 nM measured after 2 hrs by Western blot analysis; format: cell-based; procedure, shortened: as §2
[8] = target: T1, SHC-transforming protein 1 (Homo sapiens) (UniProt P29353); test: Effect on SHC phosphorylation in RET deficient human A549 cells at 1 to 100 nM measured after 2 hrs by western blot analysis; format: cell-based
T1 sequence (whole entry): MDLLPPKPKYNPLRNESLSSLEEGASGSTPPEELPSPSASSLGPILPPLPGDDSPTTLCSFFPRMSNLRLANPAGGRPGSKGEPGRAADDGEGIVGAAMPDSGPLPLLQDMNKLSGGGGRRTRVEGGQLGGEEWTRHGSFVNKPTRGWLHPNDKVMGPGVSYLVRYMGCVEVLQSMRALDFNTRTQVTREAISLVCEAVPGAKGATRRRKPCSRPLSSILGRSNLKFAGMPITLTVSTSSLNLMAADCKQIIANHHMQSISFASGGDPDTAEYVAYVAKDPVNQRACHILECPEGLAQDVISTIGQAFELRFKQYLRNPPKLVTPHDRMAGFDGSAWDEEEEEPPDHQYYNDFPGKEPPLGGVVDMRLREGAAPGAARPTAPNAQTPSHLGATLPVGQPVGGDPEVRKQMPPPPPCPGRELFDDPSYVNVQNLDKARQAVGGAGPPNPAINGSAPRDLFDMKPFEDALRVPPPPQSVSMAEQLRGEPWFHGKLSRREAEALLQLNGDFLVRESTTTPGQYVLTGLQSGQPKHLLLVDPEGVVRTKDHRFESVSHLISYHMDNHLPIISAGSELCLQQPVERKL

[9] = target: T2, Vascular endothelial growth factor receptor 2 (Homo sapiens, UniProt P35968); test: Inhibition of recombinant human VEGFR2 expressed in HEK293 cells assessed as reduction in VEGFA-induced VEGFR2 autophosphorylation at 1 to 10 nM preincubated for 2 hrs followed by VEGFA-stimulation and measured after 15 mins by Western blot analysis; format: cell-based
Procedure, shortened: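 HEK293 transiently transfected with human VEGFR2; 36 h post-transfection serum-starved 12 h, compound or vehicle 2 h, then VEGFA 100 ng/mL for 15 min; lysates blotted for phospho-VEGFR2, normalized to total VEGFR2.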

[10] = target: Proto-oncogene tyrosine-protein kinase receptor Ret (Homo sapiens, UniProt P07949); test: Binding affinity to recombinant phosphorylated RET kinase domain (705 to 1013 residues) (unknown origin) expressed in baculovirus infected Sf9 insect cells assessed as change in melting temperature at 40 uM measured over 240 mins by sypro orange dye based thermal shift assay
[11] = target: Centrosomal protein 43/RET (Homo sapiens) (UniProt P07949+O95684); test: Inhibition of FGFR1OP/RET isoform 9 (unknown origin) expressed in mouse NIH/3T3 cells assessed as reduction in RET phosphorylation at Y905 residue at 1 to 100 nM measured after 2 hrs by Western blot analysis; format: cell-based; procedure, shortened: as §2
[12] = test system: 8505C; test: Cytotoxicity against RET deficient human 8505C cells supplemented with fresh medium containing compound for every 2 to 3 days measured during compound dosing; format: functional, cell-based
Procedure, shortened: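 Human RET-negative lines were seeded in six-well plates at 10000 cells/well, in 5% FCS (Nthy-ori-3-1) or 10% FCS (BCPAP, 8505-C, CALU-1, A549, PC-9). Drug or vehicle was added the day after plating, with medium changed every 2–3 days. Cells were counted every 2–3 days. IC50 was fitted from the last day of the growth curves.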

[13] = target: T2, Vascular endothelial growth factor receptor 2; test: Inhibition of recombinant human His-tagged VEGFR2 cytoplasmic domain (789 to 1356 residues) expressed in baculovirus expression system using peptide substrate preincubated for 60 mins followed by substrate addition by microfluidic assay
[14] = target: T1, SHC-transforming protein 1 (Homo sapiens); test: Effect on SHC phosphorylation in RET deficient human Calu1 cells at 1 to 100 nM measured after 2 hrs by western blot analysis
[15] = test system: Proto-oncogene tyrosine-protein kinase receptor Ret (Homo sapiens), P07949 [M918T]; test: Inhibition of RET isoform 9 M918T mutant (unknown origin) expressed in rat Rat1 assessed as reduction in RET phosphorylation at Y905 residue at 1 to 100 nM measured after 2 hrs by Western blot analysis; format: cell-based; procedure, shortened: as §2
[16] = target: MAP kinase-interacting serine/threonine-protein kinase 2 (Homo sapiens) (UniProt Q9HBH9); test: Binding affinity to wild-type human partial length MKNK2 (G63 to S388 residues) expressed in mammalian expression system at 100 nM by Kinomescan method relative to control
[17] = Inhibition of NCOA4/RET […] (unknown origin) expressed in mouse BAF3 cells assessed as reduction in cell proliferation supplemented with fresh medium containing compound for every 2 to 3 days and measured daily; format: cell-based
[18] = Toxicity in BALB/c nu/nu mouse assessed as change in globulin level at 10 mg/kg, po administered daily for 7 days; format: organism-based; conditions: in vivo, 168 h
[19] = target: T1, SHC-transforming protein 1 (Homo sapiens); test: Effect on SHC phosphorylation in RET deficient human PC9 cells at 1 to 100 nM measured after 2 hrs by western blot analysis

T2 sequence (P35968 whole entry): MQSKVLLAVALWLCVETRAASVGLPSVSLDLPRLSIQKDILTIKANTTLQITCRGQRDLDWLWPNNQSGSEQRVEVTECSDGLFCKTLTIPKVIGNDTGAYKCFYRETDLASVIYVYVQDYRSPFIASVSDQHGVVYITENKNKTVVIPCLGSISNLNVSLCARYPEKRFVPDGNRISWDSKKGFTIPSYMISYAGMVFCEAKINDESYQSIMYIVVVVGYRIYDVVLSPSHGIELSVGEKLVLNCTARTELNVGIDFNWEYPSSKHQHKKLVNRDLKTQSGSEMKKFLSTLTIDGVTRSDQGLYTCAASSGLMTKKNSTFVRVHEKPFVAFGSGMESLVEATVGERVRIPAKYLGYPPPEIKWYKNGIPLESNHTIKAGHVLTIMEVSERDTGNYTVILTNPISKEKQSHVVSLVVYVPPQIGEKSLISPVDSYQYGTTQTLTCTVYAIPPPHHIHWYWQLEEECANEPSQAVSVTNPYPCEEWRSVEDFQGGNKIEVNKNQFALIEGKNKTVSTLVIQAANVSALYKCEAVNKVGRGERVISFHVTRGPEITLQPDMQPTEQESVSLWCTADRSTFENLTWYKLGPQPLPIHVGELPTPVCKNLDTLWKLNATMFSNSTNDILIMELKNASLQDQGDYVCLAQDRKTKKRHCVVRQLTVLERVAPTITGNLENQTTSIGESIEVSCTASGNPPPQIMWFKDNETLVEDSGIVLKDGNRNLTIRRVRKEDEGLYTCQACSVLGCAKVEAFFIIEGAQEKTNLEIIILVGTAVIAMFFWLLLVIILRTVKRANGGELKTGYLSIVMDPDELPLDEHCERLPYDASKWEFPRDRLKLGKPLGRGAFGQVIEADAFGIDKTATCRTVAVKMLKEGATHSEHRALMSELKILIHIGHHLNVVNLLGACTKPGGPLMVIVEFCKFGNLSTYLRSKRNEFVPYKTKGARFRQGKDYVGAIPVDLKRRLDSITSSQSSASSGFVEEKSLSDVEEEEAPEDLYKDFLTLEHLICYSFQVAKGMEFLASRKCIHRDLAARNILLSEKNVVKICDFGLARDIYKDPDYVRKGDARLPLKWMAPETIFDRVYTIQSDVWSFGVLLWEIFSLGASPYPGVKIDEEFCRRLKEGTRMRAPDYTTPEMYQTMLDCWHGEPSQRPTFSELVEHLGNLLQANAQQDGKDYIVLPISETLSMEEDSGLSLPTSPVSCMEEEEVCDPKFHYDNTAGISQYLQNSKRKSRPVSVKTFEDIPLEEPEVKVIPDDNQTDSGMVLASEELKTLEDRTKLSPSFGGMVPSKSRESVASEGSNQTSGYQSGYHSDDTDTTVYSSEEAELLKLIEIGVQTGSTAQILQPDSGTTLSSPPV
Chain of Centrosomal protein 43/RET (Homo sapiens) (O95684 whole entry, looked up, canonical isoform): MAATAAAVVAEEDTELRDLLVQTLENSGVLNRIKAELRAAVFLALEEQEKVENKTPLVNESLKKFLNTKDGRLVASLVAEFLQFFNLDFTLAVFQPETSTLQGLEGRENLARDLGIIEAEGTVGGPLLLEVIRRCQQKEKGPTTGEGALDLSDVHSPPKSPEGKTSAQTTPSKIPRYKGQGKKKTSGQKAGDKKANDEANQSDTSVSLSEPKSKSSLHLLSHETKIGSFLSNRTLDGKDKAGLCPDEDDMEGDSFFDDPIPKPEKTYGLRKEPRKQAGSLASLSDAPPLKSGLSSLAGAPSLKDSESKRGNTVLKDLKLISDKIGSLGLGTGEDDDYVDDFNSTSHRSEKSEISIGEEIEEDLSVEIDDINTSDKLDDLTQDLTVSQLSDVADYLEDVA
Chain of Centrosomal protein 43/RET (Homo sapiens) (P07949 whole entry, looked up, canonical isoform): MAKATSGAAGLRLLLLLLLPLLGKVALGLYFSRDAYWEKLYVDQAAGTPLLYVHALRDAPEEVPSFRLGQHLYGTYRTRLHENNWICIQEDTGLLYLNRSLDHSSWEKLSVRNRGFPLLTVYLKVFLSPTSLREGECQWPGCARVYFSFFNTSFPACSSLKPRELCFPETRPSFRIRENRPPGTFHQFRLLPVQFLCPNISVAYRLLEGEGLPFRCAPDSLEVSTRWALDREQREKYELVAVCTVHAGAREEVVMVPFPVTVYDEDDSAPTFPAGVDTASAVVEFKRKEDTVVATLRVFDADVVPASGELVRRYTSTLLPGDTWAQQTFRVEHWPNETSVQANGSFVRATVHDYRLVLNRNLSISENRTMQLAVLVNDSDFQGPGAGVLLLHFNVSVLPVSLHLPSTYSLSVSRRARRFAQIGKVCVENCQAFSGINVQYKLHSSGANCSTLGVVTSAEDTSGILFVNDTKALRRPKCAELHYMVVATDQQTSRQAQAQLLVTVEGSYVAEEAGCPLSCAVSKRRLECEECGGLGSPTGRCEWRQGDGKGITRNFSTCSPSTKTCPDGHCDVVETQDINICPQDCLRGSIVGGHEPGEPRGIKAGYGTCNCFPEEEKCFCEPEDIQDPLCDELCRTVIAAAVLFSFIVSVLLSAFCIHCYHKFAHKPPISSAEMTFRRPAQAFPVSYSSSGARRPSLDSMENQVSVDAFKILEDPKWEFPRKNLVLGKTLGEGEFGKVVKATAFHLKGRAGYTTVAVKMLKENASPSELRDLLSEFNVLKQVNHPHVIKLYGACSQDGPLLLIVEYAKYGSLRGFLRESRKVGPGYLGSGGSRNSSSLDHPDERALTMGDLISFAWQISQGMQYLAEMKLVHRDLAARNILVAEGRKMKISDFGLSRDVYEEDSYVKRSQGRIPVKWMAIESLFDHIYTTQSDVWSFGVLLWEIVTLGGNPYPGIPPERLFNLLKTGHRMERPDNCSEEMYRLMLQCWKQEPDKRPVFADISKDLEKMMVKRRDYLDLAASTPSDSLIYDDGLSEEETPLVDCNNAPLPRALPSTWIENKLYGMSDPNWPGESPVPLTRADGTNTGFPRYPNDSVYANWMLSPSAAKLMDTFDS
Chain of Proto-oncogene tyrosine-protein kinase receptor Ret (Homo sapiens), P07949 [M918T] (P07949 whole entry M918T, the tested form may be a part, canonical isoform): as the sequence (P07949 whole entry, looked up, canonical isoform) above, with M918T counted along it
Chain of MAP kinase-interacting serine/threonine-protein kinase 2 (Homo sapiens) (Q9HBH9 whole entry, looked up, the tested form may be a part): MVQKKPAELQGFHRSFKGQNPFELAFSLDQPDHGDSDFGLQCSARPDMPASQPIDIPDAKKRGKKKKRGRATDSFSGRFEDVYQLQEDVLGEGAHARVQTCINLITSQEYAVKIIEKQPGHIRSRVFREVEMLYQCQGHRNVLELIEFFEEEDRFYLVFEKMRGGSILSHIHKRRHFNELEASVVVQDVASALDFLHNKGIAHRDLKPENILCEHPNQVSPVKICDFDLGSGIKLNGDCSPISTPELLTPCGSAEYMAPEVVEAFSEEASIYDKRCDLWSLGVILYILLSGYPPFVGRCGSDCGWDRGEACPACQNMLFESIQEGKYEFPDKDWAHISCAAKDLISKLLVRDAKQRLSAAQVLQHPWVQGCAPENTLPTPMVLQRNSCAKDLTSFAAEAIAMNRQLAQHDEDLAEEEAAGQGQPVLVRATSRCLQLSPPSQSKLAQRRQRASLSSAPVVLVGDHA
Chain of High affinity nerve growth factor receptor (P04629 33-796 limits assumed): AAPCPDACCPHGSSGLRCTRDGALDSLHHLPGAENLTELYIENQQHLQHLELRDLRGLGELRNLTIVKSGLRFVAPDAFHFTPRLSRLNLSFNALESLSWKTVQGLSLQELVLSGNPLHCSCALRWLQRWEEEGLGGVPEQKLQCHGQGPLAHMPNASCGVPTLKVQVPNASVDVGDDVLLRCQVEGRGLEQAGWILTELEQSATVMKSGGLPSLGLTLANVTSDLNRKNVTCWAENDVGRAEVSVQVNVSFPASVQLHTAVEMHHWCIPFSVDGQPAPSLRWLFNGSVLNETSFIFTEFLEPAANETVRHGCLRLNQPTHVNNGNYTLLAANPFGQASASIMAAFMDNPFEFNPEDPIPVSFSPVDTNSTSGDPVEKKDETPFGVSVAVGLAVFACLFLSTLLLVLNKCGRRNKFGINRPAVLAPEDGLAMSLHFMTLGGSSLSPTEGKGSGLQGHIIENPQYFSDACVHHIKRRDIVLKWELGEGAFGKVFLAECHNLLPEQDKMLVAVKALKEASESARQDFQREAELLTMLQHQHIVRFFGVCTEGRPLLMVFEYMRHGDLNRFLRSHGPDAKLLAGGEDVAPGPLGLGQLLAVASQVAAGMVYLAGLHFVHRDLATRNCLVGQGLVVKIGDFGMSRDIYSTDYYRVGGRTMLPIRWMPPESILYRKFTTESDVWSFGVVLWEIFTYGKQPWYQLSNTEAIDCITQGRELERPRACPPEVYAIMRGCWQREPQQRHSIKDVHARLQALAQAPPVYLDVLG
Chain of Proto-oncogene tyrosine-protein kinase receptor Ret (Homo sapiens), P07949 [A883F] (P07949 whole entry A883F, canonical isoform): as the sequence (P07949 whole entry, looked up, canonical isoform) above, with A883F counted along it
Chain of Proto-oncogene tyrosine-protein kinase receptor Ret (P07949 whole entry, the tested form may be a part, canonical isoform): as the sequence (P07949 whole entry, looked up, canonical isoform) above

Activity [2]: > 90%
inhibition [3]: Active
inhibition [7]: Active
Activity [8]: inactive
inhibition [9]: Active
ΔTm [10]: 16 °C
inhibition [11]: Active
IC50 [13]: 3 nM
Activity [14]: inactive
inhibition [15]: Active
Activity [16]: > 90%
Activity [19]: inactive
Compound: CC(C)(C)c1cc(NC(=O)Cc2ccc(-n3cnc4cc(-c5ccc(S(C)(=O)=O)cc5)ccc43)cc2)no1
Activity [1]: Non-Toxic
inhibition [4]: Active
Activity [5]: Non-Toxic
inhibition [6]: Active
IC50 [12]: > 100 nM
IC50 [17]: 3.1 nM
Activity [18]: Non-Toxic
